Tests used:
[1] = biological target: T1, Broad substrate specificity ATP-binding cassette transporter ABCG2 (Homo sapiens, UniProt Q9UNQ0); assay: Inhibition of ABCG2 expressed in HEK293 cells assessed as mitoxantrone-mediated efflux by flow cytometry; format: cell-based
T1 sequence (Q9UNQ0 whole entry): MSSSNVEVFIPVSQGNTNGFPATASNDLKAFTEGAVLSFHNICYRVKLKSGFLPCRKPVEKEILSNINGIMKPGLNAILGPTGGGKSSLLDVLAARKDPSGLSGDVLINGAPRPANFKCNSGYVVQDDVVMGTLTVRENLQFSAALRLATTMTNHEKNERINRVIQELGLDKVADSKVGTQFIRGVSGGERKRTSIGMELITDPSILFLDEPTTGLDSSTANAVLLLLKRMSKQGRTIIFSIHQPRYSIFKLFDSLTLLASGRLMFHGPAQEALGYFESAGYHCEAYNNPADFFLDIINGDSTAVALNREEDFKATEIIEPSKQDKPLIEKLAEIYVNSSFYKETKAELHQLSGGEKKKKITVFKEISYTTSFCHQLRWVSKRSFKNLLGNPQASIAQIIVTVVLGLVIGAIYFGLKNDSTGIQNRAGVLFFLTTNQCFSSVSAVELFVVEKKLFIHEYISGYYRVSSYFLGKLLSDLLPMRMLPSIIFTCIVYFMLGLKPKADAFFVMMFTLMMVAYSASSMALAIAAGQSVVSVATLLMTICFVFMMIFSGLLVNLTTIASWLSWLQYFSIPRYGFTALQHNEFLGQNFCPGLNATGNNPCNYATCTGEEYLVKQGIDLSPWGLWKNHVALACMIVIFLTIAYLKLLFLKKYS
In short: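 HEK-293 cells transfected with human wild-type (R482) ABCG2, or empty-vector control cells, loaded with 5 µmol/L mitoxantrone for 30 min at 37 °C with or without a range of inhibitor concentrations (DMSO, 0.5% final). Cells washed in PBS, then kept 1 h in substrate-free medium with the same inhibitor level. Intracellular fluorescence read by flow cytometry. 100% = control minus ABCG2-cell mean fluorescence without inhibitor. IC50 derived.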

[2] = biological target: T1, Broad substrate specificity ATP-binding cassette transporter ABCG2; assay: Inhibition of ABCG2 expressed in HEK293 cells assessed as mitoxantrone-mediated efflux by flow cytometry relative to GF120918; format: cell-based; set-up: concentration or dose not given beside the values

Structure (SMILES)	IC50 [1] [µM]	Inhibition [2] [%]
COc1ccc2[nH]c3ccccc3c(=O)c2c1OC	> 20	–
COc1cc(C(F)(F)F)cc2[nH]c3ccccc3c(=O)c12	0.77	81
O=c1c2ccccc2[nH]c2ccc(O)cc12	> 20	–
COc1cc(O)c2c(=O)c3ccccc3[nH]c2c1	> 20	–
O=c1c2ccccc2[nH]c2cc(C(F)(F)F)cc(O)c12	> 20	–
COc1ccc(CCNC(=O)c2cccc3c(=O)c4ccccc4[nH]c23)cc1OC	0.45	90.2
COc1ccc(CCNC(=O)c2cccc3c(=O)c4ccc(OC)cc4[nH]c23)cc1	0.56	112.3
COc1ccc2c(=O)c3cccc(C(=O)NCCc4ccc(OC)c(OC)c4)c3[nH]c2c1	1.38	94.9
COc1cccc2[nH]c3ccccc3c(=O)c12	6.3	74
COc1cc(OC)c2c(=O)c3ccccc3[nH]c2c1	7.9	65
COc1ccc2[nH]c3ccccc3c(=O)c2c1	4.8	66
COc1cc2c(cc1OC)CN(CCc1ccc(NC(=O)c3cccc4c(=O)c5cccc(OC)c5[nH]c34)cc1)CC2	–	100
COc1ccc(CCNC(=O)c2cccc3c(=O)c4ccccc4[nH]c23)cc1	0.35	71.3
O=c1c2ccccc2[nH]c2cccc(O)c12	> 20	–

— ChEMBL document CHEMBL1147844, “Acridone derivatives: design, synthesis, and inhibition of breast cancer resistance protein ABCG2” (Bioorg Med Chem, 2007)
